# CHOP inh – inhibitors of CHOP promoter induction, primary screen, cell-based, unfolded protein response, luciferase reporter; CHO-K1 CHOP-promoter luciferase, tunicamycin-induced, 15-18 h; inhibition, % at 10 µM; 220,000 tested, 3.8% active;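 active = compounds that reduced the stress-induced luciferase reporter signal by more than about 70% of percent inhibition, limit read from the data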
# Dynein cargo inh – inhibitors of GR-EGFP nuclear translocation, primary screen, dynein cargo transport inhibitor project, imaging, high-content, 3617.4 mouse cells | AID 1381, 2008 | test concentration mostly 20 µM; stimulated with dexamethasone, 1 µM; hits give low values | z-score, hits read low | 220,000 tested, 0.47% active;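 active = plate z-score of nuclear minus cytoplasmic receptor signal below a set negative limit, without overly bright fluorescence or cell loss, cut at about -3.5 in these data, passing the limit was not always enough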;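 also: z-score of nuclear minus cytoplasmic ring GR-EGFP intensity difference per well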
#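 medium = tetracycline-free induction medium containing charcoal-stripped FBS | probe or stimulus = dexamethasone, 1.0 µM final | timing = 48 h induction, then 1 h compound, then 30 min agonist, 37 °C | detection = automated 10x imaging of fixed Hoechst-stained cells | read-out basis = nuclear versus cytoplasmic GR-EGFP signal, averaged per well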
# MT stabilizer – microtubule stabilizers in HeLa cells, primary screen, imaging, high-content imaging; HeLa tubulin immunostaining HCS, 24 h; share of cells brighter than vehicle mean+2SD; % tubulin-high responders, % at 10 µM; 200,000 tested, 0.83% active;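 active = plate Z-score above 3 for both tubulin-high and condensed-nucleus cell shares, with cell loss under 80%, at 10 µM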;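 also: anti alpha tubulin signal scored within the nucleus-defined area of each cell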
# L major viab – Leishmania major promastigote growth inhibition, primary screen; 200,000 tested, 9% active; inhibition, % at 10 µM; Leishmania major promastigotes, resazurin fluorescence viability; in the data active = inhibition above about 50%;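 also: promastigotes grown with compound for 44 hours at 28 °C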
# Autophagy mod – autophagy modulators in MEF cells, primary screen, imaging, high-content, MEF GFP-LC3; AID 463193, 2010; calls only at 10 µM (by protocol); MEF GFP-LC3 puncta imaging; test concentration mostly 10 µM; 190,000 tested, 0.98% active;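 active = percentage of spot-positive cells more than 3 SD above its plate mean, without a fluorescence outlier flag or 80% toxicity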
# bCat nuc transl – modulators of beta-catenin nuclear translocation, primary screen, imaging, HeLa cells, immunofluorescence, high-content; 190,000 tested, 0.3% active; AID 1665, 2009; nuclear translocation activity, % at 5 µM;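 active = nuclear translocation activity above 50% at 5 µM, with a well cell count of 50 or more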;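 also: per-cell ratio of nuclear to cytoplasmic median beta-catenin stain intensity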
#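 System: HeLa cells, endogenous beta-catenin; compound dosing: 5 µM primary single dose, 0.1% DMSO, 0.02–20 µM confirmation series; incubation: 24 h compound exposure at 37°C, 5% CO2; signal: beta-catenin immunofluorescence imaging with DAPI; evaluation: % activation, nuclear-to-cytoplasmic median beta-catenin signal ratio per cell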
# Hits are given with their value; i = inactive; nt = not tested or not shown; + = active, no number. A selection: hits, their analogues and other compounds. The true share with any hit is near 12%.
SMILES,CHOP inh,Dynein cargo inh,MT stabilizer,L major viab,Autophagy mod,bCat nuc transl
COc1ccccc1C(CNC(=O)c1ccc(S(=O)(=O)NCc2ccco2)cc1)N(C)C (centres undefined),i,i,i,51,i,i
CC(Oc1ccccc1)C(=O)NNC(=O)c1ccccn1 (centres undefined),i,i,i,78.8,i,i
Nc1nc(Nc2ccccc2F)nc(N2CCOCC2)c1[N+](=O)[O-],i,i,nt,nt,nt,i
COc1ccc(S(=O)(=O)N(C)CC(=O)Nc2ccc3c(c2)OCO3)cc1,i,i,i,i,i,i
C=CCc1c(C)nc(SC)nc1Nc1ccc(C(=O)O)cc1,i,i,i,i,i,i
Cc1nn(-c2ccccc2)c2c1C1(C(=O)N(C(C)C)c3ccccc31)C(C#N)=C(N)O2 (centres undefined),i,i,i,i,i,i

# Compound activity deposited in PubChem by several laboratories.
